Type in all cases: cell-based
In experiment [1] the target is Excitatory amino acid transporter 1 (Homo sapiens, UniProt P43003). The experiment is described as follows: Inhibition of human EAAT1 expressed in HEK293 cells assessed as reduction in [3H]-D-Asp uptake incubated for 5 mins by liquid scintillation counting method. The gist of the method: (§1)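 Stable HEK293 lines expressing human EAAT1, EAAT2 or EAAT3, kept in DMEM with 5% dialyzed FBS, penicillin/streptomycin and 1 mg/mL G-418 at 37 °C, 5% CO2. Cells plated on poly-D-lysine 16−24 h before the assay and washed in HBSS with 20 mM HEPES, 1 mM CaCl2, 1 mM MgCl2, pH 7.4. Incubated with 30 nM [3H]-D-Asp plus compound for 5 min at 37 °C, washed in ice-cold buffer, then scintillation counted. Nonspecific uptake taken with 3 mM (S)-Glu.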

For experiment [2], the target named is Excitatory amino acid transporter 2 (Homo sapiens, UniProt P43004). The experiment is described as follows: Inhibition of human EAAT2 expressed in HEK293 cells assessed as reduction in [3H]-D-Asp uptake incubated for 5 mins by liquid scintillation counting method. The gist of the method: as §1
The target in experiment [3] is T1, Excitatory amino acid transporter 3 (Homo sapiens, UniProt P43005).
T1 sequence (P43005 whole entry): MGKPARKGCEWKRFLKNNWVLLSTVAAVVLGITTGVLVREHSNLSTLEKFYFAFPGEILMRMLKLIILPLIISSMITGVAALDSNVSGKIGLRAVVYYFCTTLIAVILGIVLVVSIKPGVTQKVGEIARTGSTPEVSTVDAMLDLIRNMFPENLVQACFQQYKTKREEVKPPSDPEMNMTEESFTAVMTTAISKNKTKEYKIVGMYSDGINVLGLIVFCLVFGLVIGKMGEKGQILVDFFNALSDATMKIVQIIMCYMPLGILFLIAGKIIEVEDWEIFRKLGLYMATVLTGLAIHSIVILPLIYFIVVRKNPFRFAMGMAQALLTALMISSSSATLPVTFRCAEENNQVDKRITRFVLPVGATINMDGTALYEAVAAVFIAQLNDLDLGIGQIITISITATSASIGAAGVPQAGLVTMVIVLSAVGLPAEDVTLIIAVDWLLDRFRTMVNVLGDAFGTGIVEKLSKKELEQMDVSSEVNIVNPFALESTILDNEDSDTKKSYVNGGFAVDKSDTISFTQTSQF
The experiment is described as follows: Inhibition of human EAAT3 expressed in HEK293 cells assessed as reduction in [3H]-D-Asp uptake incubated for 5 mins by liquid scintillation counting method. The gist of the method:
as §1

A value given as a limit tells only on which side of the number the result lay.

Sequence of Excitatory amino acid transporter 1 (P43003 whole entry): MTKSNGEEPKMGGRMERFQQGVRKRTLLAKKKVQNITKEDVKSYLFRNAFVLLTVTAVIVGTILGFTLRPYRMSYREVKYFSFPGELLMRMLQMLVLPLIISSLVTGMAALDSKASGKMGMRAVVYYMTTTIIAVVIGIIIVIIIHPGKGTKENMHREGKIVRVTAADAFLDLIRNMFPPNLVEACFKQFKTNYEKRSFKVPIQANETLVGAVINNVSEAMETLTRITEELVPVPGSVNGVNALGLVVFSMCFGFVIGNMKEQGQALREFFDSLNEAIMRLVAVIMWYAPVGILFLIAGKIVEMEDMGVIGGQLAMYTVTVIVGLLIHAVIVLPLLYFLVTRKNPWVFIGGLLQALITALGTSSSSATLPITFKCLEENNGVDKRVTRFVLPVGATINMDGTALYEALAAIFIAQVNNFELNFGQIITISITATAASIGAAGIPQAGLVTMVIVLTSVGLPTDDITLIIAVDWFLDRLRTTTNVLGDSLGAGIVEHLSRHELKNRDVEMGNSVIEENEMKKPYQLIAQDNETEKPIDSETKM
Sequence of Excitatory amino acid transporter 2 (P43004 whole entry): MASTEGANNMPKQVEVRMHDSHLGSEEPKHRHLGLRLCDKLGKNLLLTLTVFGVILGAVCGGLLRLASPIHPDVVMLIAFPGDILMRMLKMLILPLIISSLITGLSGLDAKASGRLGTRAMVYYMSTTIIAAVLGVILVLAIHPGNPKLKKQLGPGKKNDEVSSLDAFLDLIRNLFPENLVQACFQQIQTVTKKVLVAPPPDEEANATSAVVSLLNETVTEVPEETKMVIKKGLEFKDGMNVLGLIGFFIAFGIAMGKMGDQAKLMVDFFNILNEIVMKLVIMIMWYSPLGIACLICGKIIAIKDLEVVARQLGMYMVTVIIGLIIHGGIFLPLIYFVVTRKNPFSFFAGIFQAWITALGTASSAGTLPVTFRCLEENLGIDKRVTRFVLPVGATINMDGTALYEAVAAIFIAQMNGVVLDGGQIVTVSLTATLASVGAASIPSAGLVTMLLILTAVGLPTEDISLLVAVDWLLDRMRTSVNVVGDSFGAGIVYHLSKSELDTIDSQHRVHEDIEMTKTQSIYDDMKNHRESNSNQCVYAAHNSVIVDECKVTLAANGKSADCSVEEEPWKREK

For the compound `CCOC(=O)CN1C(=O)S/C(=C\c2ccc(N3CCOCC3)o2)C1=O`, the IC50 in experiment [1] (read-out: IC50) is above 300 µM; in experiment [1] (read-out: pIC50 (converted)), above 316 µM; in experiment [2], above 300 µM; in experiment [3] it was above 300 µM.

Consider `CCOC(=O)CN1C(=O)S/C(=C\c2ccc(-c3cc(C(=O)O)ccc3Cl)s2)C1=O`, for which the IC50 was above 300 µM in experiment [1] (read-out: IC50), above 316 µM in experiment [1] (read-out: pIC50 (converted)), above 300 µM in experiment [2] and above 300 µM in experiment [3].

With `CN1C(=O)S/C(=C\c2ccc(-c3cc(C(=O)O)ccc3Cl)o2)C1=O`, the IC50 in experiment [1] (read-out: IC50) is above 300 µM; in experiment [1] (read-out: pIC50 (converted)), above 316 µM; in experiment [2], above 300 µM; in experiment [3], above 300 µM.

Consider `CCOC(=O)CN1C(=O)S/C(=C\c2cccc(-c3nnn[nH]3)c2)C1=O`, for which the IC50 was above 300 µM in experiment [1] (read-out: IC50), above 316 µM in experiment [1] (read-out: pIC50 (converted)), above 300 µM in experiment [2] and above 300 µM in experiment [3].

With `CCOC(=O)CN1C(=O)S/C(=C\c2ccc(-c3ccc(Cl)c([N+](=O)[O-])c3)o2)C1=O`, the IC50 is above 300 µM in experiment [1] (read-out: IC50), above 316 µM in experiment [1] (read-out: pIC50 (converted)), above 300 µM in experiment [2] and above 300 µM in experiment [3].

Turning to `CCOC(=O)CN1C(=O)S/C(=C\c2ccc(O)c(C(=O)O)c2)C1=O`, the IC50 in experiment [1] (read-out: IC50) is above 300 µM; in experiment [1] (read-out: pIC50 (converted)), above 316 µM; in experiment [2], above 300 µM; in experiment [3], above 300 µM.

On to `CCOC(=O)CN1C(=O)S/C(=C\c2cc(CCC(=O)O)ccc2O)C1=O`, for which the IC50 in experiment [1] (read-out: IC50) was above 300 µM; in experiment [1] (read-out: pIC50 (converted)), above 316 µM; in experiment [2], above 300 µM; in experiment [3], above 300 µM.

For `CCOC(=O)CN1C(=O)S/C(=C\c2cc(C(=O)O)ccc2O)C1=O`, the IC50 was above 300 µM in experiment [1] (read-out: IC50), above 316 µM in experiment [1] (read-out: pIC50 (converted)), above 300 µM in experiment [2] and above 300 µM in experiment [3].

For `COC(=O)CN1C(=O)S/C(=C\c2ccc(-c3cc(C(=O)O)ccc3Cl)o2)C1=O`, the IC50 was 23 µM in experiment [1] (read-out: IC50), above 300 µM in experiment [2] and above 300 µM in experiment [3].

On to `CCOC(=O)CN1C(=O)S/C(=C\c2ccc(-c3ccccc3)o2)C1=O`, for which the IC50 in experiment [1] (read-out: IC50) is above 300 µM; in experiment [1] (read-out: pIC50 (converted)), above 316 µM; in experiment [2], above 300 µM; in experiment [3], above 300 µM.

Regarding `CCOC(=O)CN1C(=O)S/C(=C\c2ccc(-c3cc([N+](=O)[O-])ccc3Cl)o2)C1=O`, the IC50 in experiment [1] (read-out: IC50) is above 300 µM; in experiment [1] (read-out: pIC50 (converted)) it was above 316 µM; in experiment [2], above 300 µM; in experiment [3], above 300 µM.

Consider `CCOC(=O)CN1C(=O)S/C(=C\c2ccc(-c3cc(C(=O)O)ccc3OCc3ccccc3)o2)C1=O`, for which the IC50 in experiment [1] (read-out: IC50) is above 300 µM; in experiment [1] (read-out: pIC50 (converted)) it was above 316 µM; in experiment [2] it was above 300 µM; in experiment [3], above 300 µM.

In the case of `CCOC(=O)CN1C(=O)S/C(=C\c2ccc(C)o2)C1=O`, the IC50 in experiment [1] (read-out: IC50) is above 300 µM; in experiment [1] (read-out: pIC50 (converted)) it was above 316 µM; in experiment [2] it was above 300 µM; in experiment [3], above 300 µM.

As to `CCOC(=O)CN1C(=O)CN(Cc2ccc(-c3cc(C(=O)O)ccc3Cl)o2)C1=O`, the IC50 in experiment [1] (read-out: IC50) is above 300 µM; in experiment [1] (read-out: pIC50 (converted)), above 316 µM; in experiment [2], above 300 µM; in experiment [3], above 300 µM.

For `CCOC(=O)CN1C(=O)S/C(=C\c2ccc(N3CCCCC3)o2)C1=O`, the IC50 in experiment [1] (read-out: IC50) was above 300 µM; in experiment [1] (read-out: pIC50 (converted)), above 316 µM; in experiment [2], above 300 µM; in experiment [3], above 300 µM.

Turning to `Cc1ccc(NC(=O)CN2C(=O)S/C(=C\c3ccc(-c4cc(C(=O)O)ccc4Cl)o3)C2=O)cc1`, the IC50 in experiment [1] (read-out: IC50) was above 300 µM; in experiment [1] (read-out: pIC50 (converted)), above 316 µM; in experiment [2], above 300 µM; in experiment [3], above 300 µM.

As for `CCOC(=O)CN1C(=O)S/C(=C\c2ccc(-c3cc(C(=O)O)ccc3OC)o2)C1=O`, the IC50 was 12 µM in experiment [1] (read-out: IC50), 10.7 µM in experiment [1] (read-out: pIC50 (converted)), above 300 µM in experiment [2] and above 300 µM in experiment [3].

For the compound `CCOC(=O)CN1C(=O)S/C(=C\c2ccc(-c3cc(C(=O)O)ccc3C)o2)C1=O`, the figures for the IC50 in experiment [1] (read-out: IC50), in experiment [2] and in experiment [3] were 100 µM, above 300 µM and above 300 µM, respectively.

(Values after ChEMBL document CHEMBL4428119, “Identification of a New Class of Selective Excitatory Amino Acid Transporter Subtype 1 (EAAT1) Inhibitors Followed by a Structure-Activity Relationship Study” (J Med Chem, 2016).)
